Measured values reported in ChEMBL document CHEMBL5620435, “Elucidating the Mechanism of Metabolism of Cannabichromene by Human Cytochrome P450s” (J Nat Prod, 2024).
pKi: −log10 of the molar value. Activity calls are given as the source filed them. The rule behind the calls is not given here.

Legend:
Cytochrome P450 3A4 = Cytochrome P450 3A4 (Homo sapiens, UniProt P08684); test: Binding affinity to CYP3A4 (unknown origin) assessed as fold increase in apparent dissociation constant by spectroscopic titration analysis in presence of cytochrome P450 reductase; format: ADME
Summary of the method: (§1)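 His-tagged CYPs were expressed in E. coli and Ni-NTA purified. Buffer-exchanged CYP was in 0.1 M phosphate pH 7.4. CPR was added and the pair was preincubated 5 min; final protein was 5–6 μM each. CBC (ethanol stock, ≤1% final) was titrated 0–100 μM with 5 min at 37 °C per step. The Soret shift from ~417 to ~390 nm was recorded as a difference spectrum. Kd(app) came from a one-site binding fit and was compared with CYP alone (4–5 μM protein).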

[1] = Drug metabolism assessed as benzylic hydroxylation mediated 7-(1-hydroxypentyl)-2-methyl-2-(4-methylpent-3-en-1-yl)-2H-chromen-5-ol metabolite formation; format: ADME; settings: 40 min, dose 5-80 µM
Summary of the method: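 Pooled human liver microsomes (mixed-gender, 50 donors) gave 0.4 μM CYP final in 0.1 M phosphate pH 7.4. CBC 40 μM final was preincubated 10 min. NADPH 1 mM final was added and the reaction ran 30 min at 37 °C. It was quenched and extracted three times with hexane/ethyl acetate (80:20), dried, resuspended in 95% ethanol and analysed by LC-MS (C18, positive ESI).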

Cannabinoid receptor 2 = Cannabinoid receptor 2 (Homo sapiens, UniProt P34972); test: Binding affinity to CBR2 (unknown origin)
[2] = Drug metabolism in C57BL/6J mouse plasma assessed as 2-(2-(3,3-dimethyloxiran-2-yl)ethyl)-2-methyl-7-pentyl-2H-chromen-5-ol metabolite formation at 20 mg/kg, ip measured after 0.5 to 2 hrs by LC/MS/MS analysis; format: ADME, organism-based; settings: in vivo, time 0.5-2 hrs
Summary of the method: (§2)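 Female C57BL/6J mice, 8–10 weeks old, received CBC at 20 mg/kg in PBS with 6% Tween-80, IV via the tail vein or IP (n = 3 per route). Blood was taken terminally by cardiac puncture into heparin at 0.5 and 2 h. Plasma (200 μL) was extracted with hexane/ethyl acetate (80:20). CBC and metabolites were quantified by targeted LC-MS/MS (C6-phenyl column, positive ESI) as means ±SE.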

Cannabinoid receptor 1 = Cannabinoid receptor 1 (Homo sapiens, UniProt P21554); test: Displacement of d [3H]CP-55,940 from CBR1 (unknown origin) expressed in Sf9 cell membrane assessed as inhibition constant by Topcount scintillation counting analysis; format: cell membranes
Cytochrome P450 2J2 [3] = target: T1, Cytochrome P450 2J2 (Homo sapiens, UniProt P51589); test: Drug metabolism assessed as ratio of CYP2J2 (unknown origin) mediated (E)-2-(5-hydroxy-4-methylpent-3-en-1-yl)-2-methyl-7-pentyl-2H-chromen-5-ol formation to 2-(2-(3,3-dimethyloxiran-2-yl)ethyl)-2-methyl-7-pentyl-2H-chromen-5-ol formation; format: ADME
T1 sequence (P51589 whole entry): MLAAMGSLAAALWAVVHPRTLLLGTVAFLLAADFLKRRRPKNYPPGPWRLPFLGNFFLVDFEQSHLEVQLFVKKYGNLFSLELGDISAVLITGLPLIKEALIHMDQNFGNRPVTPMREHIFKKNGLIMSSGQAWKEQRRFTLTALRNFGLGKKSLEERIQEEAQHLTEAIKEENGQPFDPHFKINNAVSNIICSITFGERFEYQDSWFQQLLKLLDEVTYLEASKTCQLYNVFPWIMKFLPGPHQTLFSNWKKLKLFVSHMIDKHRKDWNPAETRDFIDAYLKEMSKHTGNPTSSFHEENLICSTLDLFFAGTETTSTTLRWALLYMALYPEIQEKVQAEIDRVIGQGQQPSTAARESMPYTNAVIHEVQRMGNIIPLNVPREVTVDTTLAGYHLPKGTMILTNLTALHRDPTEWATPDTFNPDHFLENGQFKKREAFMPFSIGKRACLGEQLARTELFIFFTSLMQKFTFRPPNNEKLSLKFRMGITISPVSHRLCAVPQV
Summary of the method: (§3)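 Recombinant CYP (0.5 μM final) was reconstituted in POPC:POPS (8:2) with CPR (0.6 μM) in 0.1 M potassium phosphate pH 7.4. CBC (5–80 μM) was preincubated 10 min at 37 °C and the reaction started with NADPH. Products were extracted three times with hexane/ethyl acetate (80:20), dried, resuspended in ethanol and analysed by LC-MS/MS.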

Cytochrome P450 2C8 [4] = target: T2, Cytochrome P450 2C8 (Homo sapiens, UniProt P10632); test: Binding affinity to CYP2C8 (unknown origin) assessed as fold increase in apparent dissociation constant by spectroscopic titration analysis in presence of cytochrome P450 reductase; format: ADME; summary of the method: as §1
T2 sequence (P10632 whole entry): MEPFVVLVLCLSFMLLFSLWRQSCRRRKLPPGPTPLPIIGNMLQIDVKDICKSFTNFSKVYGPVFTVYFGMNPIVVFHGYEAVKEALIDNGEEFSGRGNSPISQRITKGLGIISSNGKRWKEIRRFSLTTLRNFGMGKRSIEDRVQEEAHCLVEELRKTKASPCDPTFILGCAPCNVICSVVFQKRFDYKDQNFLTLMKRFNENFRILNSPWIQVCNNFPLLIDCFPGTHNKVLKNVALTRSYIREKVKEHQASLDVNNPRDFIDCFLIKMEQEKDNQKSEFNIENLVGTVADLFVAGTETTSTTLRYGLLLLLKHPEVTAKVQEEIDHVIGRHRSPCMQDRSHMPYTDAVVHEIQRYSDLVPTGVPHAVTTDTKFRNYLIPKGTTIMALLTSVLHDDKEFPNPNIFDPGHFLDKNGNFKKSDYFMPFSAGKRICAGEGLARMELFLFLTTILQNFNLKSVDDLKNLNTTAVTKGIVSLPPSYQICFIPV

[5] = Drug metabolism in C57BL/6J mouse plasma assessed as (E)-2-(5-hydroxy-4-methylpent-3-en-1-yl)-2-methyl-7-pentyl-2H-chromen-5-ol metabolite formation at 20 mg/kg, ip measured after 2 hrs by LC/MS/MS analysis; format: ADME, organism-based; settings: in vivo; summary of the method: as §2
[6] = Drug metabolism in C57BL/6J mouse plasma assessed as (E)-2-(5-hydroxy-4-methylpent-3-en-1-yl)-2-methyl-7-pentyl-2H-chromen-5-ol metabolite formation at 20 mg/kg, iv administered via tail vein measured after 2 hrs by LC/MS/MS analysis; format: ADME, organism-based; settings: in vivo; summary of the method: as §2
Cytochrome P450 2C8 [7] = target: T2, Cytochrome P450 2C8; test: Drug metabolism assessed as ratio of CYP2C8 (unknown origin) mediated (E)-2-(5-hydroxy-4-methylpent-3-en-1-yl)-2-methyl-7-pentyl-2H-chromen-5-ol formation to 2-(2-(3,3-dimethyloxiran-2-yl)ethyl)-2-methyl-7-pentyl-2H-chromen-5-ol formation; format: ADME; summary of the method: as §3
[8] = Stability in C57BL/6J mouse plasma assessed as compound consumption by measuring reduction in parent compound level at 20 mg/kg, ip measured after 0.5 to 2 hrs by LC-MS/MS analysis; format: ADME, organism-based; settings: in vivo, time 0.5-2 hrs; summary of the method: as §2
Cytochrome P450 2D6 = Cytochrome P450 2D6 (Homo sapiens, UniProt P10635); test: Binding affinity to CYP2D6 (unknown origin) assessed as fold increase in apparent dissociation constant by spectroscopic titration analysis in presence of cytochrome P450 reductase; format: ADME; summary of the method: as §1
[9] = Drug metabolism in C57BL/6J mouse plasma assessed as (E)-2-(5-hydroxy-4-methylpent-3-en-1-yl)-2-methyl-7-pentyl-2H-chromen-5-ol metabolite formation at 20 mg/kg, iv administered via tail vein measured after 0.5 hrs by LC/MS/MS analysis; format: ADME, organism-based; settings: in vivo; summary of the method: as §2
Cytochrome P450 2J2 [10] = target: T1, Cytochrome P450 2J2; test: Binding affinity to CYP2J2 (unknown origin) assessed as fold increase in apparent dissociation constant by spectroscopic titration analysis in presence of cytochrome P450 reductase; format: ADME; summary of the method: as §1
[11] = Drug metabolism in C57BL/6J mouse plasma assessed as 2-(2-(3,3-dimethyloxiran-2-yl)ethyl)-2-methyl-7-pentyl-2H-chromen-5-ol metabolite formation at 20 mg/kg, iv administered via tail vein measured after 0.5 to 2 hrs by LC/MS/MS analysis; format: ADME, organism-based; settings: in vivo, time 0.5-2 hrs; summary of the method: as §2
[12] = Drug metabolism in C57BL/6J mouse plasma assessed as (E)-2-(5-hydroxy-4-methylpent-3-en-1-yl)-2-methyl-7-pentyl-2H-chromen-5-ol metabolite formation at 20 mg/kg, ip measured after 0.5 hrs by LC/MS/MS analysis; format: ADME, organism-based; settings: in vivo; summary of the method: as §2
BV-2 [13] = test: Cytotoxicity against mouse BV-2 cells assessed as reduction in cell viability at 0.1 to 5 uM incubated for 24 hrs by MTT assay; format: toxicity, cell-based; settings: bv-2, 24 h, dose 0.1-5 µM
Summary of the method: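 BV-2 cells were seeded at about 10 000/well and grown for 24 h. They were preincubated 4 h with cannabinoids at 0.1, 1.0, 2.5 or 5.0 μM (0.1% ethanol), then held 24 h with or without LPS (25 ng/mL). MTT reagent was added for 4 h at 37 °C, the formazan was dissolved, and absorbance was read at 570 nm.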

[14] = Drug metabolism in C57BL/6J mouse plasma assessed as 5-(5-hydroxy-2-methyl-7-pentyl-2H-chromen-2-yl)-2-methylpentane-2,3-diol metabolite formation at 20 mg/kg, iv administered via tail vein measured after 0.5 to 2 hrs by LC/MS/MS analysis; format: ADME, organism-based; settings: in vivo, time 0.5-2 hrs; summary of the method: as §2
[15] = Drug metabolism in C57BL/6J mouse plasma assessed as 5-(5-hydroxy-2-methyl-7-pentyl-2H-chromen-2-yl)-2-methylpentane-2,3-diol metabolite formation at 20 mg/kg, ip measured after 0.5 to 2 hrs by LC/MS/MS analysis; format: ADME, organism-based; settings: in vivo, time 0.5-2 hrs; summary of the method: as §2
BV-2 [16] = test: Antiinflammatory activity in LPS-induced mouse BV-2 cells assessed as reduction in TNF-alpha production at 0.1 to 5 uM preincubated for 4 hrs followed by LPS stimulation for 24 hrs by ELISA; format: functional, cell-based; settings: dose 0.1-5 µM, time 28.0 hrs
Summary of the method: (§4)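 BV-2 microglia in high-glucose DMEM with 5% heat-inactivated FBS, 37 °C, 5% CO2. Cells (50 000/well) were pretreated with cannabinoids at 0.1, 1.0, 2.5 or 5.0 μM (ethanol 0.1% final) for 4 h, then stimulated with LPS (25 ng/mL) for 24 h. Medium was collected. NO was read by Griess assay at 540 nm against a sodium nitrite calibration curve. IL-6, TNFα and Arg1 were measured by ELISA.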

BV-2 [17] = test: Antiinflammatory activity in LPS-induced mouse BV-2 cells assessed as reduction in IL-6 production at 0.1 to 5 uM preincubated for 4 hrs followed by LPS stimulation for 24 hrs by ELISA; format: functional, cell-based; settings: dose 0.1-5 µM, time 28.0 hrs; summary of the method: as §4
BV-2 [18] = test: Antiinflammatory activity in LPS-induced mouse BV-2 cells assessed as reduction in NO production at 0.1 to 5 uM preincubated for 4 hrs followed by LPS stimulation for 24 hrs by Griess reagent based assay; format: functional, cell-based; settings: dose 0.1-5 µM, time 28.0 hrs; summary of the method: as §4
BV-2 [19] = test: Antiinflammatory activity in LPS-induced mouse BV-2 cells assessed as increase in Arg-1 production preincubated for 4 hrs followed by LPS stimulation for 24 hrs by ELISA; format: functional, cell-based; settings: dose 0.1-5 µM, time 28.0 hrs; summary of the method: as §4
BV-2 [20] = test: Antiinflammatory activity in LPS-induced mouse BV-2 cells assessed as reduction in IL-6 production preincubated for 4 hrs followed by LPS stimulation for 24 hrs by ELISA; format: functional, cell-based; settings: dose 0.1-5 µM, time 28.0 hrs; summary of the method: as §4
BV-2 [21] = test: Antiinflammatory activity in LPS-induced mouse BV-2 cells assessed as reduction in NO production preincubated for 4 hrs followed by LPS stimulation for 24 hrs by Griess reagent based assay; format: functional, cell-based; settings: dose 0.1-5 µM, time 28.0 hrs; summary of the method: as §4
BV-2 [22] = test: Antiinflammatory activity in LPS-induced mouse BV-2 cells assessed as reduction in TNF-alpha production preincubated for 4 hrs followed by LPS stimulation for 24 hrs by ELISA; format: functional, cell-based; settings: dose 0.1-5 µM, time 28.0 hrs; summary of the method: as §4

Chain of Cytochrome P450 3A4 (P08684 whole entry): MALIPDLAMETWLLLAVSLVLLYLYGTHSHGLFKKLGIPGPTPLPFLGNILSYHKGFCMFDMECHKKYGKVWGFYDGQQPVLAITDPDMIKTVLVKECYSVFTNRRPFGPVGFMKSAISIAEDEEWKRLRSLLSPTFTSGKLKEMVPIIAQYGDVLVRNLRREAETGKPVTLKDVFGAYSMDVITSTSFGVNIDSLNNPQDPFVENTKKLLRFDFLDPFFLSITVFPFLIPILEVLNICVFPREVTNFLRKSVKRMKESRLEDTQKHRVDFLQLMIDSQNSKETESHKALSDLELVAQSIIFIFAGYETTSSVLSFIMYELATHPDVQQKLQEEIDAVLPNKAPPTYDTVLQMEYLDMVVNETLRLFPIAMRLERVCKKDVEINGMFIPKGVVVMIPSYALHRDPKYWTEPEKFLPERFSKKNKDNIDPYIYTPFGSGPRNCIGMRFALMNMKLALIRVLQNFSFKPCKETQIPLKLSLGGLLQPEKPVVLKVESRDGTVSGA
Chain of Cannabinoid receptor 1 (P21554 whole entry): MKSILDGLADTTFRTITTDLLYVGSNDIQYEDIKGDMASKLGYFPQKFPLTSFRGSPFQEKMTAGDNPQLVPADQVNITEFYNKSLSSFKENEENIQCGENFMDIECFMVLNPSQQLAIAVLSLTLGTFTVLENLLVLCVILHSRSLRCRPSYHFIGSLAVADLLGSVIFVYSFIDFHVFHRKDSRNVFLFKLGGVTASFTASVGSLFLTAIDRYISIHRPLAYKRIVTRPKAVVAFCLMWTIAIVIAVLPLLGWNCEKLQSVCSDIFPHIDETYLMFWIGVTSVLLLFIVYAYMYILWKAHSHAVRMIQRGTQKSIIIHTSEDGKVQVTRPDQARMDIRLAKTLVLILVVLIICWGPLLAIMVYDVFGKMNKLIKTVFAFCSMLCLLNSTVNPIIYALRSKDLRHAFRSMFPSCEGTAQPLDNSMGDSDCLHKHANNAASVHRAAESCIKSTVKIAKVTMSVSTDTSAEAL
Chain of Cytochrome P450 2D6 (P10635 whole entry): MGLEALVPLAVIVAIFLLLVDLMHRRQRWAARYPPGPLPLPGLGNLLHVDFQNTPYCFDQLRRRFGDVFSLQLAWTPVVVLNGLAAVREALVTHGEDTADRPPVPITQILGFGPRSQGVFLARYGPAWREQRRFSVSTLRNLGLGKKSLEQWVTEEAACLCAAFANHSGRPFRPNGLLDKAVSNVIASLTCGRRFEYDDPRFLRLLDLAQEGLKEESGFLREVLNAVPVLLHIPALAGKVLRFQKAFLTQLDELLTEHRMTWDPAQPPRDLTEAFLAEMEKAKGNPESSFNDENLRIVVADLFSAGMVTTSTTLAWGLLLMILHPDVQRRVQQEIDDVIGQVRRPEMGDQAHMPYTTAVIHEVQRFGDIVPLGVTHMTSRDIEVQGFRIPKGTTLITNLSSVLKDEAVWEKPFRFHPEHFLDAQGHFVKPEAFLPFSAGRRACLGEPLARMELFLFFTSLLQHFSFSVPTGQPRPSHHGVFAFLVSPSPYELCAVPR
Chain of Cannabinoid receptor 2 (P34972 whole entry): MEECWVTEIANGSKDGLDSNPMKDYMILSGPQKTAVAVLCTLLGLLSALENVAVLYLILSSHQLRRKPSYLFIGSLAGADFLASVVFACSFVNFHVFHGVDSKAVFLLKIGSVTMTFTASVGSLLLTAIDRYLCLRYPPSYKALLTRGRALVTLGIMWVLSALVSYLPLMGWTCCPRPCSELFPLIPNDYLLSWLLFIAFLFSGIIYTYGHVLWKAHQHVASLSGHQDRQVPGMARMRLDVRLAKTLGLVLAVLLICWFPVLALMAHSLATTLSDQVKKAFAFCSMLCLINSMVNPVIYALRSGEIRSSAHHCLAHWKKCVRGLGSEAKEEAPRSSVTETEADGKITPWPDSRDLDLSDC

CCCCCc1cc(O)c2c(c1)OC(C)(CCC=C(C)C)C=C2 (stereo not drawn) [CANNABICHROMENE]
fold change (FC) (Cytochrome P450 3A4): 5
Drug metabolism [1]: Metabolite_Detected
pKi (Cannabinoid receptor 2): ~7.00
Drug metabolism [2]: Metabolite_Detected
pKi (Cannabinoid receptor 1): ~6.15
Ratio (Cytochrome P450 2J2 [3]): ~ 50
fold change (FC) (Cytochrome P450 2C8 [4]): 5
Drug metabolism [5]: Metabolite_Notdetected
Drug metabolism [6]: Metabolite_Notdetected
Ratio (Cytochrome P450 2C8 [7]): ~ 5
Drug metabolism [8]: Metabolite_Detected
fold change (FC) (Cytochrome P450 2D6): 3
Drug metabolism [9]: Metabolite_Detected
fold change (FC) (Cytochrome P450 2J2 [10]): 3
Drug metabolism [11]: Metabolite_Detected
Drug metabolism [12]: Metabolite_Detected
Activity (BV-2 [13]): Non-Toxic
Drug metabolism [14]: Metabolite_Detected
Drug metabolism [15]: Metabolite_Detected

CCCCCc1cc(O)c2c(c1)OC(C)(CC/C=C(\C)CO)C=C2 (stereo not drawn)
Activity (BV-2 [16]): inactive
Activity (BV-2 [17]): inactive
Activity (BV-2 [18]): inactive
Activity (BV-2 [13]): Non-Toxic

CCCCCc1cc(O)c2c(c1)OC(C)(CCC(O)C(C)(C)O)C=C2 (stereo not drawn)
Activity (BV-2 [19]): Dose-Dependent Effect
Activity (BV-2 [20]): Active
Activity (BV-2 [21]): Dose-Dependent Effect
Activity (BV-2 [22]): Dose-Dependent Effect
Activity (BV-2 [13]): Non-Toxic

CCCCC(O)c1cc(O)c2c(c1)OC(C)(CCC=C(C)C)C=C2 (stereo not drawn)
Activity (BV-2 [19]): Dose-Dependent Effect
Activity (BV-2 [20]): Active
Activity (BV-2 [22]): Dose-Dependent Effect
Activity (BV-2 [13]): Non-Toxic

CCCCCc1cc(O)c2c(c1)OC(C)(CCC1OC1(C)C)C=C2 (stereo not drawn)
Activity (BV-2 [20]): Active
Activity (BV-2 [13]): Non-Toxic

C=C(C)C(O)CCC1(C)C=Cc2c(O)cc(CCCCC)cc2O1 (stereo not drawn)
Activity (BV-2 [20]): Active
Activity (BV-2 [21]): Dose-Dependent Effect
Activity (BV-2 [22]): Dose-Dependent Effect
Activity (BV-2 [13]): Non-Toxic
